Measured values published in ChEMBL document CHEMBL4043132, “3-O-Substituted-3',4',5'-trimethoxyflavonols: Synthesis and cell-based evaluation as anti-prostate cancer agents” (Bioorg Med Chem, 2017).

Tests used:
Assay type in all cases: functional, cell-based
[1] = test system: LNCaP; test: Antiproliferative activity against human LNCAP cells after 3 days by WST-1 assay; details: 72 h
Outline: (§1)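 Cells from ATCC; PC-3 and LNCaP grown in RPMI-1640 and DU145 in EMEM, each with 10% FBS and 1% penicillin/streptomycin, 37 °C, 5% CO2. Seeded 3,200 cells/well and exposed for 3 days to at least five doses, with DMSO as vehicle control. WST-1 reagent added for 3 h at 37 °C, absorbance read at 430 nm. IC50 taken from a linear inhibition plot; mean ± SD of three independent experiments.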

[2] = test system: DU-145; test: Antiproliferative activity against human DU145 cells after 3 days by WST-1 assay; details: DU-145, 72 h; outline: as §1
[3] = test system: PC-3; test: Antiproliferative activity against human PC3 cells after 3 days by WST-1 assay; details: PC-3, 72 h; outline: as §1

SMILES	IC50 [1]	IC50 [2]	IC50 [3]
CCCCCN(CCCCC)CCCCCOc1c(-c2cc(OC)c(OC)c(OC)c2)oc2ccccc2c1=O	7.9 µM	11.7 µM	9.6 µM
COc1cc(-c2oc3ccccc3c(=O)c2OC(C)C)cc(OC)c1OC	8.8 µM	> 50 µM	21.2 µM
CCCCCCOc1c(-c2cc(OC)c(OC)c(OC)c2)oc2ccccc2c1=O	19.6 µM	> 50 µM	29.2 µM
CCCCCCCOc1c(-c2cc(OC)c(OC)c(OC)c2)oc2ccccc2c1=O	> 50 µM	> 50 µM	> 50 µM
CCC(C)Oc1c(-c2cc(OC)c(OC)c(OC)c2)oc2ccccc2c1=O (stereo unspecified)	9.3 µM	> 50 µM	38.6 µM
CCCOc1c(-c2cc(OC)c(OC)c(OC)c2)oc2ccccc2c1=O	5.7 µM	2.8 µM	11.8 µM
CCCCN(CCCC)CCCOc1c(-c2cc(OC)c(OC)c(OC)c2)oc2ccccc2c1=O	9 µM	15.7 µM	7.1 µM

Other lines, results leading:

IC50 [1]	IC50 [2]	IC50 [3]	SMILES
37.6 µM	> 50 µM	13.6 µM	CCN(CC)CCCOc1c(-c2cc(OC)c(OC)c(OC)c2)oc2ccccc2c1=O
15.4 µM	> 50 µM	22.2 µM	CCCCCOc1c(-c2cc(OC)c(OC)c(OC)c2)oc2ccccc2c1=O
13.5 µM	13.3 µM	13.7 µM	CCN(CC)CCCCOc1c(-c2cc(OC)c(OC)c(OC)c2)oc2ccccc2c1=O
10 µM	33.4 µM	6.6 µM	CCN(CC)CCCCCOc1c(-c2cc(OC)c(OC)c(OC)c2)oc2ccccc2c1=O
9.7 µM	12.5 µM	7.9 µM	CCCCCN(CCCCC)CCCCOc1c(-c2cc(OC)c(OC)c(OC)c2)oc2ccccc2c1=O
